Source: PubChem BioAssay (several laboratories)
The list is not random: actives were taken first. Their share in the collection is about 3.1%.
PAFAH2 FP inh: PAFAH2 (human) inhibition; recombinant PAFAH2, FP-rhodamine activity probe, fluorescence polarization; inhibition, % at 3.39 µM; 340,000 compounds, 0.99% hits; Q99487; AID 492956;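 active means inhibition above the mean over all tested compounds plus 3 SD, cut at about 30% in these data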;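 further: inhibitors block probe labeling of enzyme so polarization drops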
pPAFAH FP inh: inhibitors of human plasma PAF acetylhydrolase (pPAFAH); Q13093; recombinant pPAFAH, FP-rhodamine probe fluorescence polarization; 330,000 compounds, 1.5% hits; AID 463082; inhibition, % at 3.39 µM;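 active means inhibition above the mean inhibition across the screen plus 3 SD, cut at about 25% in these data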;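 further: inhibitors block binding of the rhodamine activity-based probe so polarization drops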
PAFAH1B3 inh: PAFAH1B3 (human) inhibition; Q15102; recombinant PAFAH1B3, FP-rhodamine probe, fluorescence polarization; inhibition, % at 3.39 µM; 340,000 compounds, 0.28% hits;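 active means inhibition above the screen-wide average of all tested compounds plus 3 SD, cut at about 25% in these data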
Apaf1 inhib: human Apaf-1 inhibition. reconstituted apoptosome caspase-3 activity, DEVD-Rh110 fluorescence. inhibition, % at 20 µM. 330,000 compounds, 0.71% hits; active means inhibition of at least 40% at 20 µM
Target sequence (O14727 whole entry, looked up): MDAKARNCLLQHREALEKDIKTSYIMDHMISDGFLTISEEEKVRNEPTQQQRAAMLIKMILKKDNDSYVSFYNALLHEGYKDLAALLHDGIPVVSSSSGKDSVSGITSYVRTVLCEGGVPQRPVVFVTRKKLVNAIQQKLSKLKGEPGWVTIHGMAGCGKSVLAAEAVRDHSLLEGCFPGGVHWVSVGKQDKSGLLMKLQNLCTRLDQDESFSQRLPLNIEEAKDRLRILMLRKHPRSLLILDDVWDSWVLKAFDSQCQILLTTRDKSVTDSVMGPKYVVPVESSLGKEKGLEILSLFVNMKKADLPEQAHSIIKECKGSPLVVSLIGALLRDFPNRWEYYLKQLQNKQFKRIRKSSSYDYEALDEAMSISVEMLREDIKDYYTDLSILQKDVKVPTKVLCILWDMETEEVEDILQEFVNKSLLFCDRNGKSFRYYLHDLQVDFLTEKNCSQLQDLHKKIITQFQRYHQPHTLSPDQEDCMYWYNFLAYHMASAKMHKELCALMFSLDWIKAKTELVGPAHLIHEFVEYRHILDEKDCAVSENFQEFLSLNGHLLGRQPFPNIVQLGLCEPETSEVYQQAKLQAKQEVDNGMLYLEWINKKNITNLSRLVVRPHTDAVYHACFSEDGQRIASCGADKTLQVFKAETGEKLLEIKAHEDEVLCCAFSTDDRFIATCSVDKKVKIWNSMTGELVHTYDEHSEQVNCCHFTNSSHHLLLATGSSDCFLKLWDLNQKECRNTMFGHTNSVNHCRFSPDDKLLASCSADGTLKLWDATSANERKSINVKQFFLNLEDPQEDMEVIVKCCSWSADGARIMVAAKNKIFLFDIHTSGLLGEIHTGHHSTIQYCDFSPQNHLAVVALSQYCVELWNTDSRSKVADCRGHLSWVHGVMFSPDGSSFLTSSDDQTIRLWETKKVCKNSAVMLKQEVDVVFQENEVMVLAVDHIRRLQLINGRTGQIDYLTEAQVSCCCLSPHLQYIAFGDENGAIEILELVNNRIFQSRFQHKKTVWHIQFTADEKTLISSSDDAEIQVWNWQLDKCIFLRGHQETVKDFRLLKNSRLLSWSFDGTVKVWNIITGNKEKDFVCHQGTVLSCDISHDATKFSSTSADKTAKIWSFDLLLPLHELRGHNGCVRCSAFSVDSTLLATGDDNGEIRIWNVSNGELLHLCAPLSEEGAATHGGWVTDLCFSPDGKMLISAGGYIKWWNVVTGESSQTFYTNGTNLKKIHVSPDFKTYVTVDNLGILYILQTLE
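System: Apoptosome proteins | Medium: Hepes pH 7.5 with detergent and BSA | Also added: Cytochrome c trigger plus (Z-DEVD)2-Rh110 caspase-3 substrate | Incubation: 30 min compound preincubation, 50 min activation, room temperature | Detection: Rhodamine 110 fluorescence at Ex 480/Em 540 nm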
PAFAH1B2 FP inh: inhibitors of human PAFAH1B2; recombinant PAFAH1B2, FP-rhodamine activity probe, fluorescence polarization; inhibition, % at 3.39 µM; 340,000 compounds, 1.2% hits; P68402;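 active means inhibition above the mean of all tested compounds plus 3 SD, cut at about 24% in these data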
Each line names hits and unclear results; the compound was inactive in the other large screens.

O=C(CSc1ccccc1)OCC(=O)N1CCN(C(=O)c2ccco2)CC1	pPAFAH FP inh 25.5
COc1cc(/C=N/NS(=O)(=O)c2ccc(C(C)(C)C)cc2)cc([N+](=O)[O-])c1O	PAFAH1B2 FP inh 32.7
COc1ccc(NC(=O)CN2CCCCC2)c([N+](=O)[O-])c1	none
O=C(Cc1ccc(F)cc1)OCC(=O)N1CCN(S(=O)(=O)c2ccc(Cl)cc2)CC1	pPAFAH FP inh 33
COc1ccc(S(=O)(=O)Nc2ccc(C)cc2)cc1OC	none
Cc1cc(Br)cc(Br)c1OCC(=O)NNC(=O)CCC(=O)NCc1ccccc1	none (no result: pPAFAH FP inh)
COc1cccc(NC(=O)C(C)Sc2nnc(C3CC3)n2C2CC2)c1 (configuration not stated)	none
N#Cc1ccsc1NC(=O)C1=COCCO1	none
O=C1ON=C(c2ccccc2)/C1=C/c1ccc(OS(=O)(=O)c2ccccc2)cc1	PAFAH1B2 FP inh 101.0 (no result: Apaf1 inhib)
CCCN(CCC)C(=O)c1cc(S(=O)(=O)N2CCCCC2)c[nH]1	none
COc1ccc(NC(=O)COC(=O)C2C3CC4OC(=O)C2C4C3)cc1 (configuration not stated)	none
CS(=O)(=O)C1=NSC2=NC(=O)/C(=C\c3ccc(OS(=O)(=O)c4ccccc4)cc3)C(=N)N21	PAFAH1B2 FP inh 24.9
CCCCCCSc1cc(-c2nc3cc(C)ccn3c2NC2CCCCC2)ccc1OC	none
O=C(NNC(=O)C1CCN(S(=O)(=O)c2ccc(Cl)cc2)CC1)c1ccc(Cl)cc1	none
O=C1NN(c2ccccc2)C(=O)/C1=C/c1ccc(Sc2ccc(Cl)cc2)o1	PAFAH1B2 FP inh 29
Cc1cc(C)c(C#N)c(SCCS(=O)(=O)c2ccc(Cl)cc2)n1	PAFAH1B2 FP inh 29
CC(CNC(=O)CN1C(=O)NC2(CCOc3ccccc32)C1=O)c1ccccc1 (configuration not stated)	PAFAH1B2 FP inh 28
CCOc1cc(/C=N/N=C2/NC(=O)C(CC(=O)O)S2)ccc1OCc1ccc(Cl)cc1Cl (configuration not stated)	pPAFAH FP inh 26.4
CCOC(=O)c1cc(-c2ccccc2)sc1NC(=O)CSc1nnc(N)s1	pPAFAH FP inh 25
C=CCOC(=O)C(=O)/C=C/c1ccc2c(c1)Cc1ccccc1-2	pPAFAH FP inh 27
CN(CC(=O)Nc1ccc(F)cc1)C(=O)c1cc(-c2ccco2)nc2ccccc12	pPAFAH FP inh 27
CCCc1ccc(OCc2ccc(C(=O)N3CCSCC3)o2)cc1	pPAFAH FP inh 25
COc1ccc(NC(=O)CSc2ccc3c4c(cccc24)C(=O)c2ccccc2-3)cc1	none
C=C1/C=C(\C)C(C)(O)CC(O)CC(=O)C(O)C(O)C(C)CC(C)OC(=O)/C(C)=C/CC/C=C/C(OC)C(O)CC(C)C1 (configuration not stated)	none
COC(=O)/C=C1\S/C(=N/NC(=O)c2ccccc2)NC1=O	none
COc1cccc(CSc2nc3sc(C)c(C)c3c(=O)n2Cc2ccco2)c1	pPAFAH FP inh 26
COc1ccc(-c2cc(CNS(=O)(=O)c3ccc(F)cc3)on2)cc1	none
COc1ccc(-c2cc(-c3c(O)c(OC)c4occc4c3OC)[nH]n2)cc1	none
N/C(Cc1cccs1)=N\OC(=O)COc1ccc(Br)cc1	PAFAH1B2 FP inh 28.3
CCn1c(COc2ccccc2C)nnc1SCC(=O)NCc1ccccc1	none
O=C1C=CC(=O)N1c1cccc(-c2ccccc2)c1	pPAFAH FP inh 27
CCc1cccc2c1NC(=O)C2=O	none (no result: pPAFAH FP inh, Apaf1 inhib)
C=CC(=O)Nc1cccc(N(C)c2ccnc(Nc3ccc(N4CCN(C)CC4)cc3)n2)c1	none (no result: pPAFAH FP inh, Apaf1 inhib)
CCOC(=O)c1sc(Nc2ccccc2)nc1C	none
O=C1c2cccc3c(O)ccc(c23)C(=O)N1Cc1ccccc1	PAFAH2 FP inh 50, pPAFAH FP inh 31, PAFAH1B3 inh 35, PAFAH1B2 FP inh 26
Cc1ccc(NC(=O)C2CCCN(C(=O)NCc3ccccc3)C2)c(C)c1 (configuration not stated)	none
COc1ccccc1-c1c(C)nn2c(N3CCN(Cc4ccccc4)CC3)cc(C)nc12	pPAFAH FP inh 28.2
CCOC(=O)CC(=O)NC(CC(=O)OC)c1ccc(C(C)C)cc1 (configuration not stated)	PAFAH1B2 FP inh 28.5
NC(=S)n1[nH]c(-c2ccc([N+](=O)[O-])cc2)c(N=Nc2cccc([N+](=O)[O-])c2)c1=O	PAFAH2 FP inh 39, PAFAH1B2 FP inh 27 (no result: pPAFAH FP inh, Apaf1 inhib)
Cc1ccc([N+](=O)[O-])cc1-c1ccc(/C=C(\C#N)c2[nH]nc(N)c2C#N)o1	pPAFAH FP inh 30.0 (no result: Apaf1 inhib)
CC(=O)Cc1nsc(NC(=O)c2ccc(COc3ccccc3Cl)o2)n1	none
CNC(=S)NNC(=O)CSCc1c(Cl)cccc1Cl	none (no result: PAFAH2 FP inh, PAFAH1B3 inh, PAFAH1B2 FP inh)
Cc1c2ccncc2cc2c1[nH]c1ccccc12	none (no result: pPAFAH FP inh, Apaf1 inhib)
Cc1ccc(-c2cn3nc(C)c(C)nc3n2)cc1	none
COc1ccc(OC)c(NC(=O)C(=O)N/N=C(\C)CC(=O)Nc2ccc(Cl)cn2)c1	none
C[C@H](CO)N1C[C@H](C)[C@@H](CN(C)C(=O)Nc2ccc(C(F)(F)F)cc2)Oc2ccc(NS(=O)(=O)c3cn(C)cn3)cc2C1=O	none
Cc1ccc(NS(=O)(=O)N2CCCCC2)cc1	none (no result: pPAFAH FP inh, Apaf1 inhib)
COc1ccc(CCNC(=O)c2cc(C3CC3)nc3c2cnn3C(C)C)cc1	none
CC(C)(C)c1[nH]nc2c1C(C1C=CCCC1)C(C#N)=C(N)O2 (configuration not stated)	PAFAH1B2 FP inh 27
COc1ccccc1N1CCN(Cc2cnc3ccc(Cl)cn23)CC1	none (no result: pPAFAH FP inh)
NC(=S)n1[nH]c(-c2ccc([N+](=O)[O-])cc2)c(N=Nc2ccccc2[N+](=O)[O-])c1=O	none (no result: pPAFAH FP inh, Apaf1 inhib)
Cc1cccc(OCCn2cc(/C=N/NC(=O)c3ccncc3)c3ccccc32)c1	pPAFAH FP inh 28
O=C(COC(=O)c1ccccc1Br)NC1CCCCCCC1	PAFAH2 FP inh 86, pPAFAH FP inh 32
Cc1noc(NS(=O)(=O)c2ccc(NC(=O)CC34CC5CC(CC(Br)(C5)C3)C4)cc2)c1C	PAFAH1B2 FP inh 33.2
CCC(C)c1ccc(OCCn2cc(/C=N/NC(=O)CSc3nnc(C)s3)c3ccccc32)cc1 (configuration not stated)	pPAFAH FP inh 26
Cc1c(C(=O)NC2CCCC2)oc2ccccc12	none
Cc1cc(C)nc(NC(=O)CSc2nn(-c3ccccc3)c(=S)s2)n1	none
CCCc1cc(=O)oc2cc(C)c(CN3CCCC3)c(O)c12	pPAFAH FP inh 24.6
O=C(COc1ccc(S(=O)(=O)NC2CCCC2)cc1)N1CCCCC1	none
Cn1c(CCNC(=O)c2ccco2)nc2cc(NS(=O)(=O)c3ccc(Cl)cc3)ccc21	PAFAH1B2 FP inh 25
CCN1C[C@@H]2[C@@H]3C(=O)N(C)C(=O)[C@@H]3[C@](C)(C(=O)OC)N2C1=NC	none
COc1cc2c(cc1NC(=O)Nc1ccccc1)oc1ccccc12	none
